# Laboratory results reported in PubChem BioAssay.
# The source made the active and inactive calls.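 The calls were made as follows, unless noted: active = GFP response above 150% of the DMSO level; inconclusive = fewer than 70 events counted for a yeast strain; inactive = the rest.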
# Assays:
# [1] = hit retest on RPL19A-GFP reporter strain – cell-based, S. cerevisiae, flow cytometry, cherry picks, mother/daughter gates, confirmation (AID 2270;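 active = GFP response below 50% of the DMSO control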); settings: 3 h, at 10 µM, stronger effect = lower value, 100 = same GFP as DMSO wells
# [2] = yeast TOR pathway reporter LAP4-GFP change – cell-based, cherry picks, flow cytometry, mother/daughter gates, confirmation (AID 2271;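 active = GFP response above 150% of the DMSO control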;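 also: ratio of sample to DMSO plate mean so 100% equals DMSO level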); settings: S. cerevisiae LAP4-GFP strain, 3 h, at 10 µM, stronger effect = higher value, 100 means same as DMSO control
# Summary of the method: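 material = Alexa 633-stained baker's yeast GFP-fusion strain | amount = 0.2 OD600 cells | schedule = 30 °C, 3 h compound incubation, rotating | signal = GFP by flow cytometry | measure = per-gate (all, mother, daughter) GFP response vs DMSO | controls = positive rapamycin (400 ng/mL), negative DMSO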
# [3] = TOR pathway reporter MEP2-GFP, retest of hits – S. cerevisiae, flow cytometry GFP, cherry picks, confirmation (AID 2272;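 active = GFP response above 150% of the DMSO control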;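 also: ratio of well signal to plate DMSO mean so 100% equals DMSO level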); settings: S. cerevisiae MEP2-GFP strain, 3 h, at 10 µM, stronger effect = higher value
# [4] = yeast AGP1-GFP fluorescence change, single-dose – cell-based, flow cytometry, S. cerevisiae, cherry picks, confirmation (AID 2273);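 also: median GFP channel fluorescence over the whole cell population gate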; settings: S. cerevisiae AGP1-GFP strain, 3 h, at 10 µM
# [5] = TOR pathway CIT2 reporter hit retest – S. cerevisiae, GFP fusion, cherry picks, mother/daughter gates, confirmation (AID 2274); settings: S. cerevisiae CIT2-GFP strain, flow cytometry, 3 h, at 10 µM, stronger effect = higher value
# [6] = measured here: daughter cell gate
# [7] = measured here: mother cell gate
# [8] = measured here: daughter cell gate response
# [9] = measured here: mother cell gate response
Structure (SMILES),GFP response vs DMSO [1],"GFP response vs DMSO [1, 6]","GFP response vs DMSO [1, 7]",GFP response relative to DMSO [2],"GFP response relative to DMSO [2, 8]","GFP response relative to DMSO [2, 9]",GFP response vs DMSO [3],"GFP response, % of DMSO [4]","GFP response, % of DMSO [5]","GFP response, % of DMSO [5, 6]","GFP response, % of DMSO [5, 7]"
O=C1CC(SCc2nc3ccccc3[nH]2)C(=O)N1c1cccc(F)c1 (stereo unspecified),98.7% (inactive),99.3%,97.5%,104% (inactive),105%,105%,99.3% (inactive),102% (inactive),103% (inactive),103%,103%
Cc1cccc(NC(=O)c2ccc([N+](=O)[O-])o2)c1,103% (inactive),105%,101%,126% (inactive),115%,125%,106% (inactive),96.2% (inactive),105% (inactive),106%,101%
CC1=NNC(=O)/C1=C\c1cn(-c2ccccc2)nc1-c1ccccc1,98% (inactive),82.8%,95.5%,242% (active),164%,236%,110% (inactive),124% (inactive),115% (inactive),93.7%,104%
O=C1c2ccsc2SCCN1Cc1ccccc1Cl,94.2% (inactive),92%,95.7%,111% (inactive),102%,114%,90.5% (inactive),97.5% (inactive),93% (inactive),93.8%,90.7%
Cc1ccc2[nH]c3c(=O)n(CC(=O)N4CCN(C)CC4)ncc3c2c1,95% (inactive),93.4%,96.2%,95.4% (inactive),96%,96.1%,98.3% (inactive),99.3% (inactive),101% (inactive),103%,101%
CCCc1[nH]nc2c1C(c1cccc(OC)c1)C(C#N)=C(N)O2 (stereo unspecified),103% (inactive),101%,103%,98.2% (inactive),95.9%,97.3%,105% (inactive),98.6% (inactive),102% (inactive),97.4%,103%
Clc1cccc(Cn2ncc3ccccc32)c1,95% (inactive),95.1%,94.9%,103% (inactive),102%,103%,92% (inactive),94.1% (inactive),95.5% (inactive),95.4%,95%
Cc1ccc(-n2nc(C)c3c(C)c(CCC(=O)O)c(C)nc32)cc1,102% (inactive),100%,103%,101% (inactive),101%,100%,96.8% (inactive),100% (inactive),102% (inactive),101%,102%
C=CCn1c(=O)c(C(=O)Nc2ccccc2O)c(O)c2ccccc21,99.8% (inactive),98.9%,101%,108% (inactive),106%,106%,105% (inactive),98.7% (inactive),104% (inactive),105%,102%
O=C(c1ccc(Cl)cc1)N1CCN(c2cccc3[nH]ccc23)CC1,94.6% (inactive),94.1%,93.1%,108% (inactive),107%,105%,105% (inactive),91.9% (inactive),96.9% (inactive),99.1%,95%
O=C1C(=O)c2ccc(-c3ccccc3)cc2-c2ccccc21,102% (inactive),104%,102%,117% (inactive),110%,124%,115% (inactive),90.4% (inactive),107% (inactive),106%,102%
Cc1cccn2c(=O)c(/C=C(\C#N)C(=O)NCc3ccco3)c(N3CCCCCC3)nc12,97% (inactive),97.3%,97.2%,96.2% (inactive),95.6%,98.3%,97.8% (inactive),95.4% (inactive),90% (inactive),89.9%,86.9%
Cc1c(C(=O)Nc2ccccc2)cnn1-c1ccccc1,98.2% (inactive),97.4%,99.2%,103% (inactive),101%,105%,105% (inactive),96.8% (inactive),104% (inactive),97.2%,103%
Cn1c(=O)c(C(=O)Nc2ncccc2O)c(O)c2ccccc21,95.3% (inactive),93.9%,91.8%,100% (inactive),91.3%,90.3%,145% (inactive),99.8% (inactive),90.3% (inactive),90.5%,88.2%
COc1cccc(CNC(=O)CCC(=O)N2Cc3cccc(OC)c3Oc3ncccc32)c1OC,99.4% (inactive),99.9%,99.2%,95.4% (inactive),96%,94%,102% (inactive),100% (inactive),104% (inactive),105%,104%
COc1cc(/C=C2\N=C(c3ccccc3)OC2=O)ccc1OCc1c(C)no[n+]1[O-],103% (inactive),101%,103%,96.5% (inactive),97.9%,96.5%,104% (inactive),97.5% (inactive),99.3% (inactive),100%,96.8%
